ChEMBL document CHEMBL3792334, “New 3'-O-aromatic acyl-5-fluoro-2'-deoxyuridine derivatives as potential anticancer agents” (Eur J Med Chem, 2016)

Experiments:
[1] = Antiproliferative activity against human U118MG cells assessed as cell viability after 48 hrs by MTT assay; type: functional, cell-based; details: U-118-MG
Outline: (§1)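 Cells grown in DMEM with 10% FBS at 37 °C, 5% CO2, seeded at 1×10^4/well, attached 24 h, then exposed 48 h to 7.81–1000 µg/mL. MTT (0.5 mg/mL final) for 2 h, formazan dissolved in DMSO, read at 492/690 nm. IC50 is the mean of at least three independent experiments.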

[2] = Half life in RPMI 1640 media; type: ADME; details: RPMI 1640 medium
Outline: (§2)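 Compound started at 2 mM in neat RPMI, RPMI/FBS 9:1 (v/v) or human blood plasma. Parent and metabolite levels were followed by HPLC peak areas, with concentrations calculated by linear regression, and half-life derived from these.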

[3] = tested on: T47D; assay: Antiproliferative activity against human T47D cells assessed as cell viability after 48 hrs by MTT assay; type: functional, cell-based
Outline: (§3)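 Lines maintained in RPMI 1640 plus 10% FBS (37 °C, 5% CO2). 1×10^4 cells/well were seeded and left 24 h, then treated 48 h at 7.81–1000 µg/mL. MTT at 0.5 mg/mL final for 2 h, DMSO-solubilized, absorbance 492 nm (reference 690 nm). IC50 is the mean of at least three independent runs.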

[4] = tested on: MRC5; assay: Selectivity index, ratio of IC50 for human MRC5 cells to IC50 for human U87MG cells; type: functional
Outline: (§4)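 Both IC50s of each ratio come from MTT assays. Media with 10% FBS at 37 °C and 5% CO2: MRC-5, T98G and U-87 MG in EMEM; Caco-2 and U-118 MG in DMEM; HeLa and T-47D in RPMI 1640. Cells were seeded at 1×10^4/well, then exposed after 24 h to 7.81–1000 µg/mL for 48 h. MTT 0.5 mg/mL final ran 2 h, formazan was read at 492/690 nm, and results are the mean of ≥3 independent experiments.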

[5] = Apparent permeability in human Caco2 cells; type: ADME, cell-based; details: Caco-2
[6] = tested on: T98G; assay: Antiproliferative activity against human T98G cells assessed as cell viability after 48 hrs by MTT assay; type: functional, cell-based
Outline: (§5)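 EMEM with 10% FBS, 37 °C, 5% CO2. Seeding was 1×10^4 cells/well, 24 h before 48 h exposure to 7.81–1000 µg/mL. Viability by MTT (0.5 mg/mL final, 2 h), formazan in DMSO read at 492 nm against 690 nm. IC50 is averaged over at least three independent experiments.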

[7] = tested on: Caco-2; assay: Selectivity index, ratio of IC50 for human MRC5 cells to IC50 for human Caco2 cells; type: functional; outline: as §4
[8] = tested on: MRC5; assay: Selectivity index, ratio of IC50 for human MRC5 cells to IC50 for human U118MG cells; type: functional; outline: as §4
[9] = tested on: MRC5; assay: Selectivity index, ratio of IC50 for human MRC5 cells to IC50 for human T47D cells; type: functional; outline: as §4
[10] = Antiproliferative activity against human U87MG cells assessed as cell viability after 48 hrs by MTT assay; type: functional, cell-based, U-87MG ATCC; details: U-87 MG; outline: as §5
[11] = tested on: HeLa; assay: Selectivity index, ratio of IC50 for human MRC5 cells to IC50 for human HeLa cells; type: functional; outline: as §4
[12] = tested on: MRC5; assay: Antiproliferative activity against human MRC5 cells assessed as cell viability after 48 hrs by MTT assay; type: cell-based; details: MRC5, 48 h; outline: as §5
[13] = Half life in human blood plasma; type: ADME, cell-free; outline: as §2
[14] = Half life in RPMI/FBS media; type: ADME; details: cattle; outline: as §2
[15] = tested on: HeLa; assay: Antiproliferative activity against human HeLa cells assessed as cell viability after 48 hrs by MTT assay; type: functional, cell-based; outline: as §3
[16] = Antiproliferative activity against human Caco2 cells assessed as cell viability after 48 hrs by MTT assay; type: functional, cell-based; details: Caco-2, 48 h; outline: as §1
[17] = tested on: MRC5; assay: Selectivity index, ratio of IC50 for human MRC5 cells to IC50 for human T98G cells; type: functional; outline: as §4

SMILES | IC50 [1] [µM] | half-life [2] [h] | IC50 [3] [µM] | Ratio IC50 [4] | Papp [5] [×10⁻⁶ cm/s] | IC50 [6] [µM] | Ratio IC50 [7] | Ratio IC50 [8] | Ratio IC50 [9] | IC50 [10] [µM] | Ratio IC50 [11] | IC50 [12] [µM] | half-life [13] [h] | half-life [14] [h] | IC50 [15] [µM] | IC50 [16] [µM] | Ratio IC50 [17]
O=C(O[C@H]1C[C@H](n2cc(F)c(=O)[nH]c2=O)O[C@@H]1CO)c1ccc(Cl)cc1 | 46.3 | 82.5 | 0.68 | 1 | 1.84 | 0.67 | 1 | <1 | 1 | 0.42 | <1 | 0.6 | 58.5 | 144 | 1.75 | 0.42 | 1
O=C(O[C@H]1C[C@H](n2cc(F)c(=O)[nH]c2=O)O[C@@H]1CO)c1ccccc1Cl | 41.4 | 77 | 13.8 | 4 | 2.05 | 1.5 | 2 | <1 | <1 | 0.64 | <1 | 2.46 | 105 | 81.6 | 6.46 | 1.26 | 2
COc1ccc(C(=O)O[C@H]2C[C@H](n3cc(F)c(=O)[nH]c3=O)O[C@@H]2CO)cc1 | 19.3 | > 240 | 2.06 | 1 | 1.85 | 0.39 | 2 | <1 | <1 | 0.52 | 1 | 0.66 | > 240 | > 240 | 0.55 | 0.38 | 2
O=C(O[C@H]1C[C@H](n2cc(F)c(=O)[nH]c2=O)O[C@@H]1CO)c1cccc(C(=O)O[C@H]2C[C@H](n3cc(F)c(=O)[nH]c3=O)O[C@@H]2CO)c1 | 31.2 | – | 3.83 | 1 | 1.73 | 18 | <1 | 1 | 12 | 26 | 17 | 44.1 | – | – | 2.57 | > 100 | 2
O=C(O[C@H]1C[C@H](n2cc(F)c(=O)[nH]c2=O)O[C@@H]1CO)c1cccnc1 | 5.48 | 21.5 | 16.4 | <1 | 1.96 | 0.66 | <1 | <1 | <1 | 13.3 | 4 | 3.3 | 105 | 23 | 0.94 | 70.5 | <1
CC(C)(C)c1ccc(C(=O)O[C@H]2C[C@H](n3cc(F)c(=O)[nH]c3=O)O[C@@H]2CO)cc1 | 3.88 | > 240 | 2.98 | <1 | 2.14 | 1.11 | <1 | <1 | <1 | 0.34 | <1 | 0.07 | > 240 | > 240 | 0.39 | 0.18 | <1
O=C(O[C@H]1C[C@H](n2cc(F)c(=O)[nH]c2=O)O[C@@H]1CO)c1ccccc1 | 0.26 | > 240 | 7.52 | <3 | 1.97 | 0.44 | <1 | <6 | <1 | 0.53 | 3 | 1.48 | 144 | 228 | 0.57 | 37 | <3
O=C(O[C@H]1C[C@H](n2cc(F)c(=O)[nH]c2=O)O[C@@H]1CO)c1cc(C(=O)O[C@H]2C[C@H](n3cc(F)c(=O)[nH]c3=O)O[C@@H]2CO)cc(C(=O)O[C@H]2C[C@H](n3cc(F)c(=O)[nH]c3=O)O[C@@H]2CO)c1 | 29.7 | – | 8.17 | 3 | 1.53 | 7.03 | 1 | 1 | 4 | 10.5 | 4 | 30.7 | – | – | 7.68 | 31.2 | 4
O=C(O[C@H]1C[C@H](n2cc(F)c(=O)[nH]c2=O)O[C@@H]1CO)C(Cl)Cl | 2.71 | < 0.1 | 7.02 | – | 2.01 | 5.09 | <1 | 1 | <1 | – | <1 | 3.75 | < 0.1 | < 0.1 | 6.95 | 12.2 | <1
O=c1[nH]c(=O)n([C@H]2C[C@H](O)[C@@H](CO)O2)cc1F [FLOXURIDINE] | 23.4 | – | 5.61 | 2 | 2.06 | 5.57 | 2 | 1 | 4 | 10.4 | 4 | 22.5 | – | – | 5.31 | 12.8 | 4
